These results are taken from ChEMBL document CHEMBL4825680, “Structure-based discovery of potent and selective small-molecule inhibitors targeting signal transducer and activator of transcription 3 (STAT3)” (Eur J Med Chem, 2021).

SMILES strings stand for the structures. Activity calls are given as the source filed them. The rule behind the calls is not given here.

The subject of series [1] is MDA-MB-231. The series is described as follows: Effect on total STAT3 level in human MDA-MB-231 cells at 0.3 to 3 uM measured after 3 hrs by Western blot analysis. The class given is functional, cell-based. The conditions noted are these: dose 0.3-3 µM. The method, boiled down: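 Breast cancer cells were treated with vehicle (0.1% DMSO) or compound, then lysed in RIPA with PMSF and phosphatase inhibitors. 20–50 μg protein was run on 8 or 12% SDS-PAGE, blotted to PVDF, blocked in 5% BSA, probed with primary antibodies overnight at 4 °C, then HRP secondaries, with ECL detection.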
Background: In western blotting, separated proteins are transferred to a membrane and probed.

Series [2] has as its target T1, Signal transducer and activator of transcription 3 (Homo sapiens, UniProt P40763). The series is described as follows: Inhibition of STAT3 in human MDA-MB-231 cells assessed as downregulation of c-Myc expression at 0.3 to 3 uM after 24 hrs by western blot analysis. The class given is cell-based. The conditions noted are these: dose 0.3-3 µM. In short, it runs like this:
(§1)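 TNBC cells given vehicle (0.1% DMSO) or graded compound levels for 24 h, lysed in RIPA with PMSF and phosphatase inhibitors. BCA-quantified lysate (20–50 µg) run on SDS-PAGE, transferred to PVDF, blocked in 5% BSA. Probed overnight at 4 °C for Bcl-xL, Mcl-1 and c-Myc, with β-actin. HRP secondary, ECL detection. Three independent experiments.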

In series [3] the target is T1, Signal transducer and activator of transcription 3. Description: Inhibition of STAT3 in human MDA-MB-231 cells assessed as downregulation of Mcl-1 expression at 0.3 to 3 uM after 24 hrs by western blot analysis. In kind it is cell-based. The note with it: dose 0.3-3 µM. In short, it runs like this:
as §1

Series [4] shares this target. The series is described as follows: Inhibition of STAT3 in human MDA-MB-468 cells assessed as downregulation of Mcl-1 expression at 0.3 to 3 uM after 24 hrs by western blot analysis. In kind it is cell-based. The conditions noted are these: dose 0.3-3 µM. The method, boiled down:
as §1

For another series, the system named is HCC70. The series is described as follows: Antiproliferative activity against human HCC70 cells assessed as reduction in cell viability after 72 hrs by CCK8 assay. The class given is functional, cell-based. The conditions noted are these: HCC70, 72 h. In short, it runs like this:
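Cells seeded at 1000–8000 per well were grown overnight, then exposed to 0.1–100 μM compound or 0.1% DMSO vehicle for 72 h. CCK-8 was added for 0.5–4 h at 37 °C and absorbance read at 480 nm. Viability = (OD compound − blank)/(OD vehicle − blank) × 100, with medium as blank. IC50 fitted from three independent experiments.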

In series [5] the test system is MDA-MB-231. Description: Antiproliferative activity against STAT3 knocked down human MDA-MB-231 cells assessed as reduction in cell viability. The class given is functional, cell-based. The method, boiled down: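 MDA-MB-231 cells at 60–70% confluence were transfected with STAT3 siRNA or negative-control siRNA using DharmaFECT. Viability was then read by CCK-8.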

For series [6], the system named is MDA-MB-231. The series is described as follows: Induction of apoptosis in human MDA-MB-231 cells assessed as viable cells at 3 uM after 48 hrs by Annexin-V-FITC/propidium iodide staining based flow cytometric analysis (reference value: 93.4%). The class given is functional. The note with it: read-out: Activity. A general note: Flow cytometry measures light scatter and fluorescence of single cells or particles in a stream.

The nature of series [7]: Induction of apoptosis in human MDA231-LM2-4175 cells assessed as necrotic cells at 3 uM after 48 hrs by Annexin-V-FITC/propidium iodide staining based flow cytometric analysis (reference value: 0.531%). The class given is functional.
Series [8] deals with MDA-MB-231. The series is described as follows: Induction of apoptosis in human MDA-MB-231 cells assessed as increase in caspase-7 cleavage at 3 uM after 48 hrs by Western blot analysis. The class given is functional, cell-based. In short, it runs like this:
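Cells were treated with vehicle (0.1% DMSO) or compound, then analysed by western blot of RIPA lysates (20–50 μg protein, SDS-PAGE, PVDF) for PARP and cleaved caspase-7, with β-actin as loading control. Three independent experiments.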

The subject of the next series is MDA231-LM2-4175. Description: Antitumor activity against human MDA231-LM2-4175 cells xenografted in mouse assessed as reduction in Mcl expression at 5 to 15 mg/kg, iv administered once daily for 20 days by Western blotting analysis. The class given is functional, organism-based. The note with it: dose 5-15 mg/kg, time 20.0 day. (In general: Xenograft models place foreign cells or tissue in a host animal.)

Series [9] can be described thus: Toxicity in mouse xenografted with human MDA-MB-231-4175 cells assessed as morphological change in liver at 5 to 15 mg/kg, […] once daily for 20 days by HE staining based assay. The note with it: in vivo, iv, dose 5-15 mg/kg, time 20 day. The class given is organism-based. The method, boiled down: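 Female NOD-SCID mice aged 4–5 weeks, given 2×10^6–3×10^6 MDA-MB-231-4175 cells subcutaneously in the flank. At about 100 mm³ tumour volume, randomised n=6/group: vehicle (PBS with 15% Cremophor EL), 5 or 15 mg/kg intraperitoneally daily. Killed at day 20; heart, liver, spleen, lung and kidney collected for morphological examination.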

In the next series the test system is Breast cancer cell line. The series is described as follows: Antitumor activity against patient-derived breast cancer cells xenografted in NOD/SCID mouse assessed as reduction in Ki67 expression at 5 to 15 mg/kg, iv administered once daily for 20 days by immunohistochemical analysis. In kind it is functional, organism-based. The note with it: Homo sapiens, dose 5-15 mg/kg, time 20.0 day.

A short description of series [10]: Toxicity in NOD/SCID mouse xenografted with patient-derived breast cancer cells assessed as morphological change in heart at 5 to 15 mg/kg, […] once daily for 20 days by HE staining based assay. The conditions noted are these: in vivo, iv, dose 5-15 mg/kg, time 20 day. The class given is organism-based. The method, boiled down: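 Female NOD-SCID mice implanted subcutaneously in the flank with about 2 mm³ TNBC PDX fragments. At about 100 mm³ tumour volume, randomised n=6/group: vehicle (PBS with 15% Cremophor EL), 5 or 15 mg/kg intraperitoneally daily. Killed at day 20; heart, liver, spleen, lung and kidney collected for morphological examination.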

Series [11] can be described thus: Toxicity in NOD/SCID mouse xenografted with patient-derived breast cancer cells assessed as loss of appetite at 5 to 15 mg/kg, iv administered once daily for 20 days. In kind it is organism-based. The note with it: in vivo, 480 h, dose 5-15 mg/kg, time 20 day.

T1 sequence (P40763 whole entry): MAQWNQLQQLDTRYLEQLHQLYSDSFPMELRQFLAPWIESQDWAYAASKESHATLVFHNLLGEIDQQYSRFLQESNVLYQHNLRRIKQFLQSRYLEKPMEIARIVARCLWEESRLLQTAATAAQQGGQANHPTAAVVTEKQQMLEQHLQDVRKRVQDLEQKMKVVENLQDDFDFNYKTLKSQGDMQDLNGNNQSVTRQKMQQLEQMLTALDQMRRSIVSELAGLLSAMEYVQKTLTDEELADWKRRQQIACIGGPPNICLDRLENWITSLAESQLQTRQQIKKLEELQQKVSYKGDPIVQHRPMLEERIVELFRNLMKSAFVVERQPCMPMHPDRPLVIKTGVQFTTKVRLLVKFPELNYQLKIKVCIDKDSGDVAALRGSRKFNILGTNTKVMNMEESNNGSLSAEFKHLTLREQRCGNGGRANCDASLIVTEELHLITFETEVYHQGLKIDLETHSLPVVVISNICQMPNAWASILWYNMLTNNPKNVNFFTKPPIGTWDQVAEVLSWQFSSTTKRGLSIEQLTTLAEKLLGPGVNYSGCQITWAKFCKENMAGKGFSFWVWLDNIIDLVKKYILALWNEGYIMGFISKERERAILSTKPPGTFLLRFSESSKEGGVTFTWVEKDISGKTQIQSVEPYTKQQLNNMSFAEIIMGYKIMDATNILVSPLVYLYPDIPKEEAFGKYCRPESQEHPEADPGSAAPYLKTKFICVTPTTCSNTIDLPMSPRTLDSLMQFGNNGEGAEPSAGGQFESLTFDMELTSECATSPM

In general, IC50 refers to the concentration needed to halve the response being measured. With `O=C(Cc1c(-c2ccccc2)nc2ccccn12)Nc1ccc2c(c1)S(=O)(=O)C=C2`, the outcome in the series with MDA-MB-231 [1] and in the series with MDA-MB-231 [5] was inactive. The inhibition result in [2], in series [3] and in series [4] was “Active” throughout. Also, the IC50 in the series on HCC70 was 1.1 µM. The viability at 3 µM in the series on MDA-MB-231 [6] was 73.9%. Also, the Activity in series [7] was 1.37%; in series [9], “Non-Toxic”; in [10] it was “Non-Toxic”; in series [11], “Non-Toxic”. Further, the outcome in the series with MDA-MB-231 [8], in the series with MDA231-LM2-4175 and with Breast cancer cell line was Active.
